Compound activity as filed in PubChem.
Compounds with a hit are over-represented: about 4.9% of the library has one in this group of screens.
STAT1 inh: inhibitors of IFN-gamma induced STAT1 signaling; NIH 3T3 STAT1-luciferase reporter, luminescence; inhibition, % at 5.5 µM; actives 0.35% (n = 200,000); AID 920;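 active = inhibition above a set limit, the mean inhibition across all tested compounds plus 3 SD, cut at about 34% in these data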;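 also: 0% = IFN-gamma with DMSO and 100% = IFN-gamma with 300 µM nifuroxazide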
NF-kB neuron act: raises NF-kB expression in human neuronal cells | NF-kB reporter expression; hits give high values | fold change at 12.5 µM | actives 1.6% (n = 190,000); in the data active = fold change above about 3.3
STAT3 blocker: reduces IL-6 driven STAT3 reporter signal; inhibition, % at 5.5 µM; actives 0.89% (n = 190,000); U3A cells, IL-6 STAT3-luciferase reporter, luminescence; host cell line lacks STAT1; AID 862;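 active = inhibition above the mean inhibition across all screened compounds plus 3 SD, cut at about 44% in these data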;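 also: 0% = DMSO only wells and 100% = 100 µM nifuroxazide control wells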
STAT3 act-1: activators of IL-6 induced STAT3 signaling; actives 0.91% (n = 190,000); activation (% of control), % at 5.6 µM; U3A cells, IL-6 STAT3-luciferase reporter, luminescence; 100% = signal with IL-6 EC80 alone;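 active = activation above the screen-wide mean of compound activation plus 3 SD, cut at about 130% in these data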;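 also: 0% = background luminescence of wells with medium and substrate only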
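Material: STAT1-lacking human U3A cells, STAT3 luciferase reporter | Benchmarks: IL-6-only wells as 100% reference | Probe or stimulus: IL-6 (33 ng/mL) | Timing: Compound 1 h, then IL-6 6 h at 37 °C | Detection: Luminescence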
APP 5'UTR act: activates APP 5'UTR luciferase reporter. actives 1% (n = 190,000). activation, % at 2 µM. SH-SY5Y APP 5'UTR luciferase reporter, luminescence; zero percent = DMSO vehicle wells;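 active = activation above a set limit, based on mean plus 3 SD of controls, cut at about 140% in these data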
STAT1 act-1: increases IFN-gamma driven STAT1 reporter signal. NIH 3T3 STAT1-luciferase reporter, luminescence; 100% = IFN-gamma alone, no compound. actives 2.6% (n = 200,000). activation (% of control), % at 5.5 µM. AID 932;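 active = activation above the screen-wide mean activation plus 3 SD, cut at about 130% in these data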;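 also: raw ratio to IFN-gamma control signal so 100% means no change and 0% no light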
STAT3 act-2: STAT3 activation, confirmation assay; shares compounds with STAT3 act-1; U3A STAT3-luciferase reporter, IL-6 potentiation, luminescence; U3A cells lack STAT1; 100 means same as IL-6 alone; potentiation (% of control), % at 5.7 µM; actives 64% (n = 1,200); AID 1267;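 active = percent activation of the STAT3 luciferase reporter above a set limit taken from the earlier primary screen, cut at about 130% in these data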;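 also: 0% = background signal of medium plus substrate and 100% = median of IL-6 with DMSO wells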
NFkB act STAT3ct: counter-screen for STAT3 activators: NF-kappaB activation. shares compounds with STAT3 act-1. human cells, NF-kappaB reporter activation. activation (% of control), % at 5.7 µM. actives 11% (n = 1,200); in the data active = activation above about 120%;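 also: reporter induced by TNF-alpha stimulation; 100% = median of stimulated DMSO wells and 0% = no signal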
STAT1 act-2: activates STAT1, counter-screen to STAT3 activators. activation (% of control), % at 5.7 µM. NIH 3T3 STAT1-luciferase reporter, IFN-gamma, luminescence. actives 13% (n = 1,200). AID 1318. shares compounds with STAT3 act-1;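 active = activation above the solvent-only control well mean plus 3 SD, set per screening run, cut at about 120% in these data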;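 also: 100% = IFN-gamma with DMSO median signal so 100% means no change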
The depositor's hits bear a star; nt = not tested or not shown.

SMILES	STAT1 inh	NF-kB neuron act	STAT3 blocker	STAT3 act-1	APP 5'UTR act	STAT1 act-1	STAT3 act-2	NFkB act STAT3ct	STAT1 act-2
C/C(=N\Nc1nc2ccccc2[nH]1)c1cc2ccccc2o1	-8	1	-49	143*	106	107	176*	122*	134*
CCOC(=O)C1=NN(c2ccccc2)C(c2ccccc2)CC1=O (stereo not drawn)	-5	1.2	-44	138*	-20	106	113	100	98
COc1ccc(/C=c2\sc3nc(-c4ccccc4OC)nn3c2=O)c(OC)c1	0	0.99	-63	156*	11	100	129	98	96
COc1ccccc1N1CCN(C(=O)COc2cc(C)cc(C)c2)CC1	-4	0.94	-3	106	7	100	nt	nt	nt
COc1ccc2c(CCNC(=O)c3ccc([N+](=O)[O-])cc3)c[nH]c2c1	-8	1.1	20	89	18	106	nt	nt	nt
O=C(COc1ccccc1C(=O)c1cnn(-c2ccccc2)c1)Nc1ccc2ccccc2c1	-15	1.6	-9	107	61	113	nt	nt	nt
O=C1c2ccccc2C(=O)N1Cc1ccco1	0	1.2	1	102	11	97	nt	nt	nt
O=C1C(=O)N(Cc2ccccc2)C(=O)N1CCOc1ccccc1	2	1.2	7	99	-12	96	nt	nt	nt
COC(=O)c1sccc1NC(=O)c1ccc(C)s1	-3	1.4	-64	158*	10	102	128	96	98
COc1cccc(-c2cc(=O)c3cc(NC(=O)c4ccc(N(C)C)cc4)ccc3[nH]2)c1	-3	0.93	-49	139*	-92	103	112	161*	106
CCn1cc(CN2CCc3c([nH]c4ccccc34)C2c2cccc(O)c2)c(C)n1 (stereo not drawn)	11	0.93	-41	142*	-10	89	140*	102	89
CCOc1ccc(CN2CCN(Cc3cnc(-c4ccccc4)s3)CC2CCO)cc1 (stereo not drawn)	-4	0.97	15	93	-4	102	nt	nt	nt
C/C(=N\Nc1nc2c(s1)CCCC2)c1ccc(Cl)cc1	0	1.4	-67	158*	13	100	104	122*	114
CCOC(=O)C1(Cc2cccc(Cl)c2)CCCN(C(=O)C2CC2)C1 (stereo not drawn)	-12	1.2	-2	106	17	109	nt	nt	nt
COc1ccc(N(C(=O)c2ccco2)C(C(=O)NC2CCCCC2)c2cccs2)cc1OC (stereo not drawn)	6	1.2	2	101	3	96	nt	nt	nt
O=C(O)CCCC(=O)Nc1ccc(OCc2nc3ccccc3s2)cc1	-17	1.3	-36	136*	17	115	126	104	119
COc1ccc(CNC(=O)CSc2nc3ccc(N)cc3s2)cc1	0	1	-17	116	2	100	nt	nt	nt
O=C(NC(Cc1ccccc1)C(=O)O)/C(=C/c1ccccc1)NC(=O)c1cccc(Br)c1 (stereo not drawn)	6	1.2	10	99	1	95	nt	nt	nt
N#Cc1c(C(F)(F)F)cc(C2CC2)nc1N1CCCC1	11	0.96	-59	148*	15	90	122	101	98
Oc1ccccc1C1CC(c2cccs2)=NC(c2ccc(Cl)cc2)N1 (stereo not drawn)	33	1.2	-45	140*	51	68	139*	108	91
NNC(=O)COc1ccc(C(F)(F)F)cc1	7	1.2	1	103	-18	93	nt	nt	nt
Oc1[nH]c2ccccc2c1/C=N/N1CCCCC1	-8	0.86	-50	145*	-3	107	103	100	103
C/C(=N\NC(=O)c1ccc2c(c1)OCO2)c1ccc2c(c1)OCO2	-27	2.4	-1	103	19	125	nt	nt	nt
CC(/C=N/NC(=O)c1c(Br)cnn1C)=C\c1ccccc1	-22	1.6	-3	103	-1	120	nt	nt	nt
CCOC(=O)N1CCN(C(=O)CNC2CCCCCCC2)CC1	7	1.1	0	100	8	94	nt	nt	nt
SMILES	STAT1 inh	NF-kB neuron act	STAT3 blocker	STAT3 act-1	APP 5'UTR act	STAT1 act-1	STAT3 act-2	NFkB act STAT3ct	STAT1 act-2
Cc1ccc(C)c(NC(=S)c2nc3ccccc3s2)c1	-4	1.4	-53	142*	19	104	203*	127*	130*
CC(C)OC(=O)c1cc2c(=O)[nH]c(C(Cl)(Cl)Cl)nc2o1	-1	0.97	3	105	-3	99	nt	nt	nt
O=C(CN1C(=O)NC2NC(=O)NC21)N/N=C/c1ccccc1F (stereo not drawn)	1	0.98	-4	108	1	99	nt	nt	nt
OC(COCc1cccs1)CN1CCN(c2cccc(C(F)(F)F)c2)CC1 (stereo not drawn)	5	0.98	-1	100	-10	95	nt	nt	nt
CSc1ccc(/C=C/C(=O)c2ccc(NC(C)=O)cc2)cc1	5	0.89	4	104	7	93	nt	nt	nt
CCN1C(=C2C(=O)c3ccccc3C2=O)C=Cc2ccccc21	-10	1.1	-4	104	-7	111	nt	nt	nt
Oc1ccc(/C=N/NC(=S)Nc2cccnc2)cc1O	-4	1.4	6	94	15	104	nt	nt	nt
O=C(Oc1ccccc1O)c1cccc2ccccc12	-11	3.5*	-42	141*	-5	109	132	102	103
CSc1nsc(SCC(=O)NC2CCCCC2)n1	0	1.4	-35	137*	0	100	128	110	114
O=C(c1c[nH]c2ccccc2c1=O)N1CCCCCC1	1	0.99	0	105	4	99	nt	nt	nt
CC1=NN(c2ccc(Br)cc2)C(=O)/C1=C/c1cccs1	15	1.5	-94	181*	1	87	155*	99	91
Cc1ccc2[nH]c(-c3cccc(F)c3)cc(=O)c2c1	-23	3.8*	-54	142*	-93	121	110	143*	116
Oc1ccccc1-c1nc(N2CCN(Cc3ccccc3)CC2)c2ccccc2n1	2	1.2	-52	146*	-9	98	141*	104	101
Cc1ccc(NC(=O)c2onc(C)c2Cl)cc1	-29	3.1	-24	129	96	126	nt	nt	nt
Nc1nnc(Cc2c[nH]c3ccccc23)s1	11	0.89	-41	143*	3	90	154*	113	102
Cc1cnc(NC(=O)c2c(O)c3cccc4c3n(c2=O)CCC4)s1	-2	1.3	-72	165*	3	102	149*	101	102
